In one assay the test system is Rhodotorula mucilaginosa. The assay can be described thus: Antifungal activity against Rhodotorula pilimanae ATCC 26423 after 24 to 48 hrs by soft agar procedure. The format is functional. In short, it runs like this: (§1)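 Tolaasin stock solutions in distilled water were serially diluted 1:1 and applied as drops onto soft-agar lawns of the test organism. The endpoint recorded was the last dilution that still inhibited growth in the area where the drop was applied.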

The test system of assay [1] is Pectobacterium carotovorum. The assay can be described thus: Antibacterial activity against Erwinia carotovora subsp. carotovora ICMP 5702 after 24 to 48 hrs by soft agar procedure. The format is functional, Pectobacterium carotovorum subsp. carotovorum. In short, it runs like this:
as §1

A further assay has as its system Rhodococcus fascians. Kind of assay: Antibacterial activity against Rhodococcus fascians NCPPB3067 after 24 to 48 hrs by soft agar procedure. Type of assay: functional, Rhodococcoides fascians. In short, it runs like this:
as §1

The subject of a further assay is Rhizoctonia solani. The assay can be described thus: Antifungal activity against Rhizoctonia solani 1583 after 24 to 48 hrs by soft agar procedure. Type of assay: functional. In short, it runs like this:
as §1

The subject of a further assay is Priestia megaterium. The assay can be described thus: Antibacterial activity against Bacillus megaterium ITM 100 after 24 to 48 hrs by soft agar procedure. Type of assay: functional. In short, it runs like this:
as §1

In another assay the test system is Escherichia coli. The assay can be described thus: Antibacterial activity against Escherichia coli K-12 ITM103 after 24 to 48 hrs by soft agar procedure. Type of assay: functional. In short, it runs like this: as §1

Consider `C/C=C(\NC(=O)[C@H](NC(=O)[C@H](CC(C)C)NC(=O)[C@@H](CCC(N)=O)NC(=O)[C@@H](NC(=O)[C@H](NC(=O)[C@@H](CC(C)C)NC(=O)[C@@H](CO)NC(=O)[C@H](NC(=O)[C@H](CC(C)C)NC(=O)[C@H](CO)NC(=O)[C@H]1CCCN1C(=O)/C(=C/C)NC(=O)CCCC(=O)O)C(C)C)C(C)C)C(C)C)C(C)C)C(=O)N[C@H]1C(=O)N[C@@H]([C@@H](C)CC)C(=O)N[C@@H](CCO)C(=O)N[C@H](CCN)C(=O)N[C@@H](CCCCN)C(=O)O[C@@H]1C` [TOLAASIN A], for which the MIC in the assay with Rhodotorula mucilaginosa was 5.12 µg; in assay [1], more than 5.12 µg; with Rhodococcus fascians it was 1.28 µg; against Rhizoctonia solani, 1.28 µg; with Priestia megaterium it was 1.28 µg; against Escherichia coli, more than 5.12 µg.

Turning to `C/C=C(\NC(=O)[C@H](NC(=O)[C@H](CC(C)C)NC(=O)[C@@H](CCC(N)=O)NC(=O)[C@@H](NC(=O)[C@H](NC(=O)[C@@H](CC(C)C)NC(=O)[C@@H](CO)NC(=O)[C@H](NC(=O)[C@H](CC(C)C)NC(=O)[C@H](CO)NC(=O)[C@H]1CCCN1C(=O)/C(=C/C)NC(=O)CC(O)CCCCC)C(C)C)C(C)C)C(C)C)C(C)C)C(=O)N[C@H]1C(=O)N[C@@H](CC(C)C)C(=O)N[C@@H](CCO)C(=O)N[C@H](CCN)C(=O)N[C@@H](CCCCN)C(=O)O[C@@H]1C` (some centres not stated) [TOLAASIN D], the MIC is 2.56 µg against Rhodotorula mucilaginosa; more than 5.12 µg in assay [1]; 0.16 µg against Rhodococcus fascians; 0.16 µg in the assay with Rhizoctonia solani; 0.16 µg against Priestia megaterium; more than 5.12 µg in the assay with Escherichia coli.

In the case of `C/C=C(\NC(=O)[C@H](NC(=O)[C@H](CC(C)C)NC(=O)[C@@H](CCC(N)=O)NC(=O)[C@@H](NC(=O)[C@H](NC(=O)[C@@H](CC(C)C)NC(=O)[C@@H](CO)NC(=O)[C@H](NC(=O)[C@H](CC(C)C)NC(=O)[C@H](CO)NC(=O)[C@H]1CCCN1C(=O)/C(=C/C)NC(=O)CC(O)CCCCC)C(C)C)C(C)C)C(C)C)C(C)C)C(=O)N[C@@H](C(=O)N[C@H](C(=O)N[C@@H](CCO)C(=O)N[C@H](CCN)C(=O)N[C@@H](CCCCN)C(=O)O)[C@@H](C)CC)[C@@H](C)O` (some centres not stated) [TOLAASIN C], the MIC against Rhodotorula mucilaginosa is more than 5.12 µg; in assay [1] it was more than 5.12 µg; in the assay on Rhodococcus fascians it was more than 5.12 µg; in the assay with Rhizoctonia solani it was 5.12 µg; in the assay on Priestia megaterium it was more than 5.12 µg; with Escherichia coli it was more than 5.12 µg.

Turning to `C/C=C(\NC(=O)[C@H](NC(=O)[C@H](CC(C)C)NC(=O)[C@@H](CCC(N)=O)NC(=O)[C@@H](NC(=O)[C@H](NC(=O)[C@@H](CC(C)C)NC(=O)[C@@H](CO)NC(=O)[C@H](NC(=O)[C@H](CC(C)C)NC(=O)[C@H](CO)NC(=O)[C@H]1CCCN1C(=O)/C(=C/C)NC(=O)CC(O)CCCCC)C(C)C)C(C)C)C(C)C)C(C)C)C(=O)N[C@H]1C(=O)N[C@@H](CC(C)C)C(=O)NCC(=O)N[C@H](CCN)C(=O)N[C@@H](CCCCN)C(=O)O[C@@H]1C` (some centres not stated) [TOLAASIN E], the MIC against Rhodotorula mucilaginosa is more than 5.12 µg; in assay [1] it was more than 5.12 µg; in the assay with Rhodococcus fascians, 2.56 µg; against Rhizoctonia solani, 5.12 µg; in the assay on Priestia megaterium, 2.56 µg; in the assay with Escherichia coli, more than 5.12 µg.

Take `C/C=C(\NC(=O)[C@H](NC(=O)[C@H](CC(C)C)NC(=O)[C@@H](CCC(N)=O)NC(=O)[C@@H](NC(=O)[C@H](NC(=O)[C@@H](CC(C)C)NC(=O)[C@@H](CO)NC(=O)[C@H](NC(=O)[C@H](CC(C)C)NC(=O)[C@H](CO)NC(=O)[C@H]1CCCN1C(=O)/C(=C/C)NC(=O)CC(O)CCCCC)C(C)C)C(C)C)C(C)C)C(C)C)C(=O)N[C@H]1C(=O)N[C@@H]([C@@H](C)CC)C(=O)NCC(=O)N[C@H](CCN)C(=O)N[C@@H](CCCCN)C(=O)O[C@@H]1C` (some centres not stated) [TOLAASIN II]: the MIC with Rhodotorula mucilaginosa was 5.12 µg; in assay [1], more than 5.12 µg; in the assay on Rhodococcus fascians it was 0.64 µg; with Rhizoctonia solani, 0.64 µg; with Priestia megaterium, 0.64 µg; against Escherichia coli, more than 5.12 µg.

In the case of `C/C=C(\NC(=O)[C@H](NC(=O)[C@H](CC(C)C)NC(=O)[C@@H](CCC(N)=O)NC(=O)[C@@H](NC(=O)[C@H](NC(=O)[C@@H](CC(C)C)NC(=O)[C@@H](CO)NC(=O)[C@H](NC(=O)[C@H](CC(C)C)NC(=O)[C@H](CO)NC(=O)[C@H]1CCCN1C(=O)/C(=C/C)NC(=O)CC(O)CCCCC)C(C)C)C(C)C)C(C)C)C(C)C)C(=O)N[C@H]1C(=O)N[C@@H]([C@@H](C)CC)C(=O)N[C@@H](CCO)C(=O)N[C@H](CCN)C(=O)N[C@@H](CCCCN)C(=O)O[C@@H]1C` (some centres not stated) [TOLAASIN I], the MIC was 2.56 µg with Rhodotorula mucilaginosa; more than 5.12 µg in assay [1]; 0.32 µg in the assay with Rhodococcus fascians; 0.32 µg against Rhizoctonia solani; 0.32 µg against Priestia megaterium; more than 5.12 µg in the assay on Escherichia coli.

With `C/C=C(\NC(=O)[C@H](NC(=O)[C@H](CC(C)C)NC(=O)[C@@H](CCC(N)=O)NC(=O)[C@@H](NC(=O)[C@H](NC(=O)[C@@H](CC(C)C)NC(=O)[C@@H](CO)NC(=O)[C@H](NC(=O)[C@H](CC(C)C)NC(=O)[C@H](CO)NC(=O)[C@H]1CCCN1C(=O)/C(=C/C)NC(=O)CC(O)CCCCC)C(C)C)C(C)C)C(C)C)C(C)C)C(=O)N[C@H]1C(=O)N[C@@H](C(C)C)C(=O)N[C@@H](CCO)C(=O)N[C@H](CCN)C(=O)N[C@@H](CCCCN)C(=O)O[C@@H]1C` (some centres not stated) [TOLAASIN B], the MIC was more than 5.12 µg in the assay on Rhodotorula mucilaginosa; more than 5.12 µg in assay [1]; 1.28 µg in the assay on Rhodococcus fascians; 2.56 µg with Rhizoctonia solani; 2.56 µg against Priestia megaterium; more than 5.12 µg with Escherichia coli.

(Values after ChEMBL document CHEMBL1151201, “Tolaasins A--E, five new lipodepsipeptides produced by Pseudomonas tolaasii” (2004).)
